Our source for the inhibition values is ChEMBL document CHEMBL4765483 (J Med Chem, 2021).

Holding throughout (conditions): Cell membrane
Assay [1] has as its target Adenosine receptor A2a (Homo sapiens) (UniProt P29274). The assay can be described thus: Displacement of [3H]ZM2421385 from adenosine A2A receptor expressed in human HeLa cell membranes at 1 uM incubated for 30 mins by scintillation counting method.
Assay [2] deals with T1, Adenosine receptor A1 (Homo sapiens) (UniProt P30542).
T1 sequence (whole entry): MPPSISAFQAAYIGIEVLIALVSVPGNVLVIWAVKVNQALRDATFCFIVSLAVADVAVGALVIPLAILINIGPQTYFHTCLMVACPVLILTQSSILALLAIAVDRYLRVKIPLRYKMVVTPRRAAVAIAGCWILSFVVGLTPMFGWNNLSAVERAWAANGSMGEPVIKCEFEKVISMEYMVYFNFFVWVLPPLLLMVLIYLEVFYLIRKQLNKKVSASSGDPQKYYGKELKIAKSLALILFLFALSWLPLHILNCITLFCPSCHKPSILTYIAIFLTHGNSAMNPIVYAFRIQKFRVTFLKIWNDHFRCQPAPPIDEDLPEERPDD
The assay can be described thus: Displacement of [3H]DPCPX from human adenosine A1 receptor expressed in CHO cell membranes at 1 uM incubated for 60 mins by scintillation counting method. (In general: Loss of bound radioactivity is the signal in a displacement assay; it reports binding, not function.)

Assay [3] deals with T2, Adenosine receptor A2b (Homo sapiens) (UniProt P29275).
T2 sequence (whole entry): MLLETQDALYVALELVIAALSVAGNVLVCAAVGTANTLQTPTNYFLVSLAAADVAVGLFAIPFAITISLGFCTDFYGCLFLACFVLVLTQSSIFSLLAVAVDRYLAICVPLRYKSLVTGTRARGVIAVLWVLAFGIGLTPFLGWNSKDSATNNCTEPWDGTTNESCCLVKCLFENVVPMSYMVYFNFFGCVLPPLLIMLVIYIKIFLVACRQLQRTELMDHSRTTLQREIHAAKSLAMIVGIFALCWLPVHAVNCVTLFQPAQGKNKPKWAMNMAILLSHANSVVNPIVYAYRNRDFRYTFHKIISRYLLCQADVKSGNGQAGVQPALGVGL
The assay can be described thus: Displacement of [3H]DPCPX from human adenosine A2B receptor expressed in HEK293 cell membranes at 1 uM incubated for 30 mins by scintillation counting method.

Assay [4] addresses T3, Adenosine receptor A3 (Homo sapiens) (UniProt P0DMS8).
T3 sequence (whole entry): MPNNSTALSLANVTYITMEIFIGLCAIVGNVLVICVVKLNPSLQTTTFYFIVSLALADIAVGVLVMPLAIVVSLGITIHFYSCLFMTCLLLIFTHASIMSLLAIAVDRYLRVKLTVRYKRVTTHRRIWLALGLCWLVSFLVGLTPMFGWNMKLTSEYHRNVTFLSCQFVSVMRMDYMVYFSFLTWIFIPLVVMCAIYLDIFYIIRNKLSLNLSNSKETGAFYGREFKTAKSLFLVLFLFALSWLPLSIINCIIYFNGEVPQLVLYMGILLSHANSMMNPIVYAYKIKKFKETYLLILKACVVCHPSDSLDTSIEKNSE
As to the kind of experiment: Displacement of [3H]NECA from adenosine A3 receptor expressed in human HeLa cell membranes at 1 uM incubated for 180 mins by scintillation counting method. An outline of the steps: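 hA3AR in HeLa membranes (3 pmol/mg protein) with 10 nM [3H]NECA (KD 8.7 nM); nonspecific binding with 100 μM R-PIA; incubated 180 min at 25 °C, washed, filtered, radioactivity counted.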

Sequence of Adenosine receptor A2a (Homo sapiens) (P29274 whole entry): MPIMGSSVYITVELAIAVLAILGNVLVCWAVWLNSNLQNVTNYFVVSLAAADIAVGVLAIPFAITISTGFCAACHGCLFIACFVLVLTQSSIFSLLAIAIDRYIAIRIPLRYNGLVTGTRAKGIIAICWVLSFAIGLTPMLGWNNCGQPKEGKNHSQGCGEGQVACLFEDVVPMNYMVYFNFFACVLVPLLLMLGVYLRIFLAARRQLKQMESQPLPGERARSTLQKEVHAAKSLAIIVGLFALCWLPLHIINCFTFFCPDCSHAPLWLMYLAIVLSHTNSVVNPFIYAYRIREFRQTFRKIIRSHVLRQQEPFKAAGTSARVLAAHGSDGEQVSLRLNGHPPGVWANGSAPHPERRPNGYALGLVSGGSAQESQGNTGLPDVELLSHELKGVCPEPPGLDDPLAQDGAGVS

As a reminder, the inhibition is how much of the control response was suppressed. Higher therefore signals a response far below the control. As for `CCSC(=O)C1=C(C)NC(=O)NC1c1cccs1` (racemic), the inhibition stood at 8% in assay [1], 6% in assay [2], 1% in assay [3] and 1% in assay [4].
Regarding `CC1=C(C(=O)OCC(C)C)C(c2cccs2)NC(S)=N1` (racemic), the inhibition in assay [1] was found to be 2%; in assay [2], 1%; in assay [3], 12%; in assay [4], 4%.
As for `CC1=C(C(=O)OCC(C)C)C(c2ccoc2)NC(=S)N1` (racemic), the inhibition in assay [1] is 35%; in assay [2], 12%; in assay [3], 1%; in assay [4], 1%.
`CC1=C(C(N)=O)C(c2cccs2)NC(=O)N1` (racemic): the inhibition in assay [1] came out at 1%; in assay [2] it was 2%; in assay [3] it was 3%; in assay [4], 1%.
For the compound `CCSC(=O)C1=C(C)NC(=O)NC1c1ccsc1` (racemic), the inhibition in assay [1] worked out at 1%; in assay [2], 11%; in assay [3] it was 17%; in assay [4], 2%.
The corresponding values for `CC(=O)C1=C(C)NC(=O)NC1c1ccsc1` (racemic) are 1%, 9%, 24% and 1%.
For the compound `CCN(CC)C(=O)C1=C(C)NC(=O)NC1c1cccs1` (racemic), the inhibition in assay [1] was 15%; in assay [2], 13%; in assay [3], 22%; in assay [4], 31%.
In the case of `COC(=O)C1=C(C)NC(=O)NC1c1ccsc1` (racemic), the inhibition in assay [1] came to 2%; in assay [2] it was 7%; in assay [3] it was 36%; in assay [4], 3%.
Regarding `CC1=C(C(=O)OCC(C)C)C(c2ccsc2)NC(=O)N1C` (racemic), the inhibition in assay [1] was found to be 2%; in assay [2] it was 8%; in assay [3], 1%; in assay [4], 4%.
Take `COC(=O)C1=C(C)N(C)C(=O)NC1c1ccoc1` (racemic): the inhibition was 5% in assay [1], 15% in assay [2], 7% in assay [3] and 7% in assay [4].
Regarding `CCSC(=O)C1=C(C)NC(=O)NC1c1ccco1` (racemic), the inhibition stood at 2% in assay [1], 6% in assay [2], 29% in assay [3] and 14% in assay [4].
`CCOP(=O)(OCC)C1=C(C)NC(=O)NC1c1cccs1` (racemic): the inhibition worked out at 5% in assay [1], 2% in assay [2], 7% in assay [3] and 5% in assay [4].
In the case of `CC1=C(C(=O)OCc2ccccc2)C(c2ccco2)NC(=S)N1` (racemic), the inhibition was found to be 12% in assay [1], 32% in assay [2], 41% in assay [3] (filed as antagonist) and 4% in assay [4].
As for `CCC(C)OC(=O)C1=C(C)NC(=O)NC1c1cccs1` (racemic), the inhibition was determined as 2% in assay [1], 5% in assay [2], 7% in assay [3] and 7% in assay [4].
On to `CC1=C(C(=O)OC2CCCCC2)C(c2ccsc2)NC(=O)N1` (racemic), for which the inhibition came to 2% in assay [1], 8% in assay [2], 4% in assay [3] and 1% in assay [4].
In the case of `CC1=C(C(=O)OCc2ccccc2)C(c2ccoc2)NC(=S)N1` (racemic), the inhibition was 16% in assay [1], 25% in assay [2], 36% in assay [3] and 20% in assay [4].
The corresponding values for `CC1=C(C(=O)OCC(C)C)C(c2ccco2)NC(=O)N1C` (racemic) are 3%, 13%, 4% and 23%.
On to `COC(=O)C1=C(C)N(C)C(=O)NC1c1ccco1` (racemic), for which the inhibition in assay [1] was 1%; in assay [2], 45%; in assay [3] it was 31%; in assay [4], 9%.
The corresponding values for `CC1=C(C(=O)SC(C)C)C(c2cccs2)NC(=O)N1` (racemic) are 1%, 1%, 1% and 1%.
Take `CCNC(=O)C1=C(C)NC(=O)NC1c1ccco1` (racemic): the inhibition came to 1% in assay [1], 2% in assay [2], 1% in assay [3] and 3% in assay [4].
Turning to `CC1=C(C(=O)OC(C)(C)C)C(c2cccs2)NC(=O)N1C` (racemic), the inhibition was determined as 12% in assay [1], 18% in assay [2], 24% in assay [3] and 22% in assay [4].
For `CC1=C(C(=O)OC(C)(C)C)C(c2ccco2)NC(=S)N1` (racemic), the inhibition in assay [1] is 1%; in assay [2] it was 3%; in assay [3], 9%; in assay [4], 9%.
With `CCCOC(=O)C1=C(C)N(C)C(=O)NC1c1ccoc1` (racemic), the inhibition came to 1% in assay [1], 1% in assay [2], 2% in assay [3] and 16% in assay [4].
As for `COC(=O)C1=C(C)NC(=S)NC1c1ccsc1` (racemic), the inhibition stood at 1% in assay [1], 3% in assay [2], 38% in assay [3] and 3% in assay [4].
For the compound `CC1=C(C(=O)OC(C)(C)C)C(c2ccoc2)NC(=O)N1C` (racemic), the inhibition in assay [1] is 16%; in assay [2], 21%; in assay [3], 16%; in assay [4], 12%.
`CC1=C(C(=O)OC(C)C)[C@H](c2ccco2)NC(=S)N1`: the inhibition was found to be 6% in assay [1], 10% in assay [2], 12% in assay [3] and 2% in assay [4].
In the case of `CC1=C(C(=O)C2CC2)C(c2ccsc2)NC(=O)N1` (racemic), the inhibition came out at 4% in assay [1], 2% in assay [2], 1% in assay [3] and 1% in assay [4].
In the case of `COC(=O)C1=C(C)N(C)C(=O)NC1c1ccsc1` (racemic), the inhibition in assay [1] worked out at 13%; in assay [2], 24%; in assay [3], 26%; in assay [4], 22%.
As to `CC1=C(C(=O)OC(C)(C)C)C(c2ccco2)NC(=O)N1C` (racemic), the inhibition was 20% in assay [1], 44% in assay [2], 26% in assay [3] and 54% in assay [4].
Regarding `CCCOC(=O)C1=C(C)N(C)C(=O)NC1c1ccsc1` (racemic), the inhibition in assay [1] is 3%; in assay [2], 2%; in assay [3], 1%; in assay [4], 11%.
Turning to `CCOP(=O)(OCC)C1=C(C)NC(=O)NC1c1ccsc1` (racemic), the inhibition in assay [1] came out at 3%; in assay [2], 4%; in assay [3] it was 1%; in assay [4], 1%.
Turning to `CC1=C(C(=O)OC2CCCCC2)C(c2ccoc2)NC(=O)N1` (racemic), the inhibition in assay [1] amounted to 3%; in assay [2], 15%; in assay [3] it was 4%; in assay [4] it was 1%.
